Measurements reported in ChEMBL document CHEMBL1124417, “Synthesis and hypertensive activity of neuropeptide Y fragments and analogues with modified N- or C-termini or D-substitutions” (1989).

Assays:
[1] = tested on: Rattus norvegicus; assay: Hypertensive potency in conscious rats after intra arterial administration.; assay type: functional
In short: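 Male Sprague-Dawley rats (240-280 g), conscious; catheters placed under pentobarbital anaesthesia (40 mg/kg) with ≥2 h recovery. Peptides in saline given intraarterially as 100-µL bolus. ΔMAP = posttreatment minus mean pretreatment saline zero values (n = 4).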

[2] = tested on: Rattus norvegicus; assay: Mean arterial pressure was measured in conscious rats after intra arterial administration at 400 ug/kg dosage.; assay type: functional, Artery
In short: (§1)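 Conscious male Sprague-Dawley rats (240-280 g), catheterised under pentobarbital (40 mg/kg), ≥2 h recovery. Saline peptide solutions as intraarterial 100-µL bolus. MAP via pressure transducer, computed as [[…] + diastolic]. ΔMAP = value at 1 min minus mean pretreatment saline zero values (n = 4). Means ± SEM, n ≥ 3.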

[3] = tested on: Rattus norvegicus; assay: Mean arterial pressure was measured in conscious rats after intra arterial administration at 40 ug/kg dosage.; assay type: functional, Artery; in short: as §1
[4] = Relative potency measured as ratio of ED50 of NPY to ED50 of analogue; assay type: functional

| Compound | ED50 [1] [mg/kg] | Delta MAP [2] | Delta MAP [3] | Ratio [4] |
| --- | --- | --- | --- | --- |
| H-YPSKPDNPGEDAPA-OH | > 0.4 | <5 | <5 | – |
| CC[C@H](C)[C@H](NC(=O)[C@H](Cc1ccc(O)cc1)NC(=O)[C@@H](N)Cc1c[nH]cn1)C(=O)N[C@@H](CC(N)=O)C(=O)N[C@@H](CC(C)C)C(=O)N[C@H](C(=O)N[C@H](C(=O)N[C@@H](CCCN=C(N)N)C(=O)N[C@@H](CCC(N)=O)C(=O)N[C@@H](CCCN=C(N)N)C(=O)N[C@@H](Cc1ccc(O)cc1)C(N)=O)[C@@H](C)O)[C@@H](C)CC | > 0.4 | 7 | <5 | – |
| CC[C@H](C)[C@H](NC(=O)[C@H](Cc1ccc(O)cc1)NC(=O)[C@H](Cc1c[nH]cn1)NC(=O)[C@H](CCCN=C(N)N)NC(=O)[C@H](CC(C)C)NC(=O)[C@H](C)NC(=O)[C@H](CO)NC(=O)[C@H](Cc1ccc(O)cc1)NC(=O)[C@H](Cc1ccc(O)cc1)NC(=O)[C@H](CCCN=C(N)N)NC(=O)[C@H](C)NC(=O)[C@H](CC(C)C)NC(=O)[C@H](CC(=O)O)NC(=O)[C@H](CCC(=O)O)NC(=O)[C@H](C)NC(=O)[C@@H]1CCCN1C(=O)[C@H](C)NC(=O)[C@H](CC(=O)O)NC(=O)[C@H](CCC(=O)O)NC(=O)[C@H](C)NC(=O)[C@@H]1CCCN1C(=O)[C@H](CC(N)=O)NC(=O)[C@H](CC(=O)O)NC(=O)[C@@H]1CCCN1C(=O)[C@H](CCCCN)NC(=O)[C@H](CO)NC(=O)[C@@H]1CCCN1C(=O)[C@@H](N)Cc1ccc(O)cc1)C(=O)N[C@@H](CC(N)=O)C(=O)N[C@@H](CC(C)C)C(=O)N[C@H](C(=O)N[C@H](C(=O)N[C@@H](CCCN=C(N)N)C(=O)N[C@@H](CCC(N)=O)C(=O)N[C@@H](CCCN=C(N)N)C(=O)O)[C@@H](C)O)[C@@H](C)CC | – | – | – | 0.7 |
